The list is not random: actives were taken first. Their share in the collection is about 4.8%.
Beta cell apopt: inhibitors of cytokine-induced beta cell apoptosis, primary screen, luminescence. INS-1E cytokine-induced death, ATP luminescence, 48 h; percent of positive-control rescue, neutral wells zero. protection from apoptosis, % (no concentration beside the values). actives 0.8% (n = 300,000). AID 435005, 2010;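 active = Every replicate reaches about 75%, or at least half do and their mean reaches it too, limit read from the data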;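 also: 0% = cytokine-treated negative control wells and 100% = positive control rescue; higher means more ATP so stronger rescue from cytokine killing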
CSC inhib: cancer stem cell viability inhibitors, primary screen, luminescence; actives 1.1% (n = 300,000); cancer stem cell-like cells viability; inhibition, % at 7.5 µM; in the data active = inhibition above about 75%; tested in HMLE shEcad cells
Mdm2-MdmX inh: inhibitors of human Mdm2-MdmX association, primary screen, cell-based, luminescence, split luciferase, SaOS-2, uHTS. Protein Mdm4 (Homo sapiens) + E3 ubiquitin-protein ligase Mdm2 (Homo sapiens), …. AID 485346, 2010. inhibition, % at 8 µM. SaOS-2 split-luciferase Mdm2/MdmX complementation. actives 3% (n = 330,000);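 active = inhibition of at least 50% at 8 µM in the primary screen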
SKKanGAS inh: S. pyogenes SKKanGAS growth inhibitors in kanamycin, primary screen, streptokinase expression inhibitor project, SKKanGAS strain, BacTiter-Glo luminescence. inhibition, % at 7.5 µM. 6 h. actives 1.3% (n = 300,000);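 active = mean replicate score, as percent of positive control median, at least 50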;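 also: strain carries kanamycin resistance gene driven by streptokinase promoter and grows in 40 µg/ml kanamycin; loss of luminescence reflects streptokinase promoter inhibition or plain growth inhibition; 0% = median of DMSO wells and 100% = positive control at its reference dose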
CHOP UPR activ: activators of apoptotic CHOP UPR arm, primary screen, cell-based, CHO-CHOP luciferase reporter, luminescence, uHTS; UPR activation; percent of tunicamycin response over DMSO baseline; activation, % at 10 µM; actives 0.34% (n = 330,000);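 active = at 10 µM dose, activation of 40% or more, normalized to positive control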;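 also: 100% = tunicamycin at 10 µg/mL and 0% = DMSO alone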
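Dosing – one dose, 10 µM in 0.5% DMSO · System – CHO-CHOP cells, stable luciferase reporter of PERK-eIF2a-CHOP signalling · Input – 500 cells/well · Control set – tunicamycin 10 µg/mL final as positive, DMSO-only wells as negative · Timing – 6 h compound treatment, 37 °C · Measure – % activation vs tunicamycin · Technique – luminescence read with Steady-Glo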
UPR XBP1 act: activators of adaptive XBP1 UPR arm, primary screen, cell-based, CHO-XBP1 luciferase reporter, luminescence, uHTS; IRE1-XBP1 UPR activation; percent of tunicamycin response, DMSO as zero; activation, % at 20 µM; actives 0.33% (n = 330,000); AID 463104, 2010;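 active = versus positive control, 20 µM dose yields 30% or more activation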;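 also: 100% = tunicamycin at 10 µg/mL and 0% = DMSO only wells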
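Material: IRE1-XBP1 luciferase reporter CHO line / Quantity: one thousand reporter cells per well / Buffer or medium: F12 with 10% serum / Compound: 20 µM single concentration, DMSO 1% / Times: 6 h treatment, 37 °C / Detection: Steady-Glo luciferase glow luminescence, 10 min after reagent addition / Benchmarks: tunicamycin high, DMSO low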
An asterisk follows results filed as active; . = no result shown.

SMILES	Beta cell apopt	CSC inhib	Mdm2-MdmX inh	SKKanGAS inh	CHOP UPR activ	UPR XBP1 act
NS(=O)(=O)c1ccc(CCNC(=O)c2cccc(S(=O)(=O)N3CCCC3)c2)cc1	-2	.	-7	.	-1	0
c1nc(NCc2ccc3c(c2)OCO3)c2cc(-c3ccc4c(c3)OCCO4)ccc2n1	99*	.	27	.	0	-1
CN(C)CCCNc1ccc(-c2cc(Nc3cccc(Cl)c3)ncn2)cn1	13	81*	48	-3	3	-1
Cc1nn(Cc2cccc(F)c2)c(C)c1NC(=O)c1ccc(COc2ccccc2Cl)cc1	16	101*	49	33	0	4
Cc1cc(/C=N/n2cnnc2)c(C)n1-c1ccc(OCc2ccccc2F)cc1	122*	40	49	25	4	0
CCCCCOc1ccc(/C=C/c2c([N+](=O)[O-])c(=O)n(C)c(=O)n2C)cc1	11	32	43	60*	2	-3
CC(C)NC(=O)C(=O)Nc1cc2c3c(c1)C(C)C(=O)N3CCC2 (stereo not given)	-1	0	16	2	-2	-3
COc1ccc(NC(=O)c2ccc(COc3ccccc3Br)o2)c(OC)c1	0	92*	24	1	0	-2
Clc1ccc(-c2csc(N3CCCCCC3)n2)cc1	8	14	-7	54*	4	-1
CC(C)(C)c1ccc(Oc2cccc(C3CC(=O)C(C4NCCc5ccccc54)C(=O)C3n3cncn3)c2)cc1 (stereo not given)	.	-9	8	96*	2	-2
O=C(NC(Cc1c[nH]c2ccccc12)C(=O)N/N=C/c1cccc2ccccc12)c1cccs1 (stereo not given)	9	15	27	60*	-1	0
CC(=O)NC(c1cccs1)c1cc([N+](=O)[O-])c2cccnc2c1O (stereo not given)	90*	99*	.	15	.	.
Cc1csc(SC(C)C(=O)Nc2ccccc2C)n1 (stereo not given)	1	-21	-27	.	1	-2
Cc1ccc(S(=O)(=O)N2CCN(C(C)C(=O)NCC(C)c3ccccc3)CC2)cc1 (stereo not given)	-1	7	3	.	1	-3
C[C@H](CO)N1C[C@H](C)[C@@H](CN(C)S(=O)(=O)c2ccc(F)cc2)Oc2ccc(NC(=O)C3CCCCC3)cc2C1=O	3	.	4	.	1	-3
O=C1/C(=C/c2cccnc2)CC/C1=C\c1cccnc1	-16	27	12	-5	4	-1
Cc1nc2ccccc2n1/N=C/c1ccc([N+](=O)[O-])s1	109*	47	34	92*	15	8
CCOc1ccc(CCNC(=O)C2CCCN(S(=O)(=O)N3CC(C)CC(C)C3)C2)cc1OCC (stereo not given)	-5	-19	6	4	5	-4
CN(C(=O)COC(=O)C1CCN(S(=O)(=O)c2ccc3c(c2)OCCO3)CC1)C1CCS(=O)(=O)C1 (stereo not given)	-5	1	-21	-5	1	-3
Nc1c(Cl)ncnc1N/N=C/c1ccccn1	119*	102*	.	.	.	.
NC(=S)NCc1cccnc1	3	-5	-25	0	-1	2
CCc1ccc(OCC(=O)NNC(=O)C2CCC2)cc1	-7	-4	11	-4	-2	1
CC(C)(C)c1ccc(C(=O)Nc2ccc(N3CCOCC3)cc2)cc1	7	79*	29	10	-1	-2
O=C1C=C(c2ccc(Cl)c(C(F)(F)F)c2)C[C@@H](c2ccc(F)cc2)C1	-5	55	2	.	0	-3
Clc1ccc(-c2ccc(/C=N/Nc3cc(N4CCOCC4)nc(N4CCOCC4)n3)o2)cc1	7	93*	43	76*	1	4
SMILES	Beta cell apopt	CSC inhib	Mdm2-MdmX inh	SKKanGAS inh	CHOP UPR activ	UPR XBP1 act
Cc1ccc(N=Nc2ccc(O)c(P(=O)(c3ccccc3)c3ccccc3)c2)cc1	0	14	10	50*	2	0
N#Cc1ccccc1COC(=O)CCC(=O)c1cccs1	4	.	14	.	1	5
COc1ccc(C2NC(=O)NC(C)=C2[N+](=O)[O-])cc1 (stereo not given)	.	-14	24	-4	1	-6
COc1ccccc1NC(=O)C(=O)NNC(=O)COc1ccc2ccccc2c1	3	.	27	67*	0	-3
CCOP(=O)(OCC)c1nc(-c2cccc3ccccc23)oc1NCc1ccc(OC)cc1	3	11	36	57*	0	0
CS(=O)(=O)c1ccccc1-c1nnc(NC(=O)c2ccc(S(=O)(=O)N3CCCC3)cc2)o1	-1	3	7	6	2	1
Cn1cc([N+](=O)[O-])c(C(=O)Nc2cc(Oc3ccccc3)cc([N+](=O)[O-])c2)n1	0	96*	.	7	.	.
COc1ccc(C2=NN(C(=O)CCC(=O)O)C(c3ccc(F)cc3)C2)cc1 (stereo not given)	-1	3	11	8	1	-2
O=C(COc1ccc(-c2ccccc2)cc1)N/N=C/c1cc(O)ccc1Br	0	89*	11	98*	2	-5
Cc1ccccc1CSc1ccc(-c2ccc3c(c2)OCO3)nn1	-4	87*	-138	-9	4	2
N#CC(C(=O)C12CC3CC(CC(C3)C1)C2)c1nc2ccccc2[nH]1 (stereo not given)	13	44	33	80*	1	1
Cc1ccc(S(=O)(=O)/N=C2\C=C(Nc3cccc(C(=O)O)c3)C(=O)c3ccccc32)cc1	21	.	-4	87*	0	-1
N#CC1=C(SCC(=O)c2ccc(Cl)cc2)NC2=C(C(=O)CCC2)C1c1ccco1 (stereo not given)	8	93*	40	16	1	-2
COc1ccc(/C=N/N(c2ccccc2)c2ccccc2)cc1O	7	81*	1	4	0	-2
Cc1cc2c(cc1S(=O)(=O)N(C)Cc1ccccc1)OCC(=O)N2	-4	-10	17	1	0	-1
CN(C)CCNC(=O)c1sc2nc(-c3ccccc3)cc(C(F)(F)F)c2c1N	8	78*	38	2	2	-2
CCc1ccc(-n2ccc(=O)c(C(=O)O)n2)cc1	-2	-3	5	-2	2	7
CN(C)C1(CNC(=O)C2CCN(S(=O)(=O)c3ccccc3C(F)(F)F)CC2)CCCCC1	0	-14	-9	-3	1	-5
COc1cc(C(=O)NC(=S)N(C)Cc2ccccc2)cc(OC)c1OC	18	-10	8	4	-1	-1
O=C(NC(c1ccc(Cl)cc1)c1c(O)ccc2ccccc12)c1ccccc1 (stereo not given)	98*	107*	.	.	.	.
COc1ccc(NS(=O)(=O)c2cccc(NC(=O)CCC(=O)c3ccc(Cl)cc3)c2)cc1	3	18	31	51*	4	-2
Fc1ccc(-c2ccc(CNCc3ccccn3)o2)cc1	.	-12	-18	1	5	-1

Screening results: PubChem BioAssay, several laboratories
